How the values were obtained:
Assay type in all cases: functional
[1] = test system: Rodentolepis nana; assay: Anthelmintic activity against mice infected with parasite Hymenolepis nana at a dose of 125 ppm (in feed)
Outline: (§1)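 Compound was given in feed ad libitum from 24 h postinfection for 18 days, four mice per group. On day 19, N. dubius were counted in the duodenum and H. nana in the ileum. Result is % reduction of mean worm burden vs untreated control; ≤25% was recorded as 0.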

[2] = test system: Heligmosomoides polygyrus; assay: Anthelmintic activity against mice, infected with parasite Nematospiroides dubius, at a dose of 125 (ppm in feed); outline: as §1
[3] = test system: Rodentolepis nana; assay: The compound was tested for anthelmintic activity against mice, infected with parasite Hymenolepis nana at a dose of 250(ppm in feed); outline: as §1
[4] = test system: Heligmosomoides polygyrus; assay: Anthelmintic activity against mice, infected with parasite Nematospiroides dubius, at a dose of 250(ppm in feed); outline: as §1
[5] = test system: Rodentolepis nana; assay: Anthelmintic activity against mice infected with parasite Hymenolepis nana at a dose of 62(ppm in feed).; outline: as §1
[6] = test system: Heligmosomoides polygyrus; assay: Anthelmintic activity against mice infected with parasite Nematospiroides dubius, at a dose of 62(ppm in feed).; outline: as §1
[7] = test system: Ovis aries; assay: Anthelmintic activity against sheep, infected with Haemonchus contortus, at a dose of 30 mg/kg.
Outline: (§2)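 Merino ewes and wethers (12-15 months, 25-35 kg) received L3 intraruminally on day 0. Susceptible strains: H. contortus 6000, O. circumcincta 8000, T. colubriformis 8000. Benzimidazole-resistant strains: 8000, 9000, 9000. Animals were allocated by day-27 fecal egg count (n = 4-7) and given a single intraruminal dose in 0.5% carboxymethylcellulose saline. Adult worms in abomasum and small intestine were counted on day 35. Result is mean % reduction vs untreated controls.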

[8] = test system: Ovis aries; assay: Anthelmintic activity against sheep, infected with Ostertagia circumcincta, at a dose of 30 mg/kg.; outline: as §2
[9] = test system: Ovis aries; assay: Anthelmintic activity against sheep, infected with Trichostrongylus colubriformis, at a dose of 30 mg/kg.; outline: as §2
[10] = test system: Rodentolepis nana; assay: The compound was tested for anthelmintic activity against mice, infected with parasite Hymenolepis nana at a dose of 500(ppm in feed); outline: as §1
[11] = test system: Heligmosomoides polygyrus; assay: Anthelmintic activity against mice, infected with parasite Nematospiroides dubius, at a dose of 500(ppm in feed); outline: as §1
[12] = test system: Heligmosomoides polygyrus; assay: Anthelmintic activity against mice, infected with parasite Nematospiroides dubius, at a dose of 62(ppm in feed); outline: as §1
[13] = test system: Rodentolepis nana; assay: The compound was tested for anthelmintic activity against mice, infected with parasite Hymenolepis nana at a dose of 31(ppm in feed); outline: as §1
[14] = test system: Heligmosomoides polygyrus; assay: Anthelmintic activity against mice, infected with parasite Nematospiroides dubius, at a dose of 31(ppm in feed); outline: as §1

SMILES: N#C/C(C(=O)Nc1ccc(C(F)(F)F)cc1)=C(/O)c1ccc(C#N)cc1
- Reduction [1]: 78%
- Reduction [2]: 28%

SMILES: N#C/C(C(=O)Nc1ccc(Sc2ccc(Cl)cc2)cc1)=C(/O)c1ccc(C(F)(F)F)cc1
- Reduction [3]: 33%
- Reduction [1]: 0%
- Reduction [2]: 0%
- Reduction [4]: 94%

SMILES: N#C/C(C(=O)Nc1cccc(C(F)(F)F)c1)=C(/O)c1ccc(C(F)(F)F)cc1
- Reduction [1]: 0%
- Reduction [2]: 0%

SMILES: COc1ccc(/C(O)=C(\C#N)C(=O)Nc2ccc(C(F)(F)F)cc2)cc1
- Reduction [1]: 0%
- Reduction [2]: 0%

SMILES: N#C/C(C(=O)Nc1ccc(I)cc1)=C(/O)c1ccc(C(F)(F)F)cc1
- Reduction [5]: 0%
- Reduction [1]: 0%
- Reduction [2]: 100%
- Reduction [6]: 0%

SMILES: CN(C(=O)/C(C#N)=C(\O)c1ccc(C(F)(F)F)cc1)c1ccc(C(F)(F)F)cc1
- Reduction [5]: 0%
- Reduction [1]: 0%
- Reduction [2]: 100%
- Reduction [6]: 76%

SMILES: COc1ccc(NC(=O)/C(C#N)=C(\O)c2ccc(C(F)(F)F)cc2)cc1
- Reduction [1]: 0%
- Reduction [2]: 0%

SMILES: N#C/C(C(=O)Nc1ccc(C(F)(F)F)cc1)=C(/O)c1cccc(Cl)c1
- Reduction [1]: 0%
- Reduction [2]: 0%

SMILES: N#C/C(C(=O)Nc1ccc(C(F)(F)F)cc1)=C(/O)c1ccc(I)cc1
- Reduction [5]: 0%
- Reduction [1]: 89%
- Reduction [2]: 97%
- Reduction [6]: 0%

SMILES: CC(=O)c1ccc(NC(=O)/C(C#N)=C(\O)c2ccc(C(F)(F)F)cc2)cc1
- Reduction [1]: 0%
- Reduction [2]: 0%

SMILES: N#C/C(C(=O)Nc1ccc(C(F)(F)F)cc1)=C(/O)c1ccc([N+](=O)[O-])cc1
- Reduction [5]: 69%
- Reduction [6]: 0%

SMILES: N#C/C(C(=O)Nc1ccc(Br)cc1)=C(/O)c1ccc(Br)cc1
- Reduction [5]: 0%
- Reduction [1]: 0%
- Reduction [2]: 100%
- Reduction [6]: 29%

SMILES: N#C/C(C(=O)Nc1ccc(Br)cc1)=C(/O)c1ccc(Cl)cc1
- Reduction [5]: 0%
- Reduction [1]: 0%
- Reduction [2]: 100%
- Reduction [6]: 47%

SMILES: N#C/C(C(=O)Nc1ccc(Sc2ccccc2)cc1)=C(/O)c1ccc(C(F)(F)F)cc1
- Reduction [3]: 0%
- Reduction [4]: 0%

SMILES: N#C/C(C(=O)Nc1ccc(Cl)c(Cl)c1)=C(/O)c1ccc(Cl)c(Cl)c1
- Reduction [1]: 0%
- Reduction [2]: 0%
- Reduction [7]: 100%
- Reduction [8]: 0%
- Reduction [9]: 0%

SMILES: N#C/C(C(=O)Nc1ccc(Cl)cc1)=C(/O)c1ccc(Cl)c(Cl)c1
- Reduction [5]: 0%
- Reduction [1]: 100%
- Reduction [2]: 100%
- Reduction [6]: 32%

SMILES: N#C/C(C(=O)Nc1ccc(C(F)(F)F)cc1)=C(/O)c1ccc(Cl)cc1Cl
- Reduction [5]: 52%
- Reduction [6]: 32%

SMILES: COC(=O)c1ccc(NC(=O)/C(C#N)=C(\O)c2ccc(C(F)(F)F)cc2)cc1
- Reduction [1]: 0%
- Reduction [2]: 0%

SMILES: N#C/C(C(=O)Nc1ccc(C(F)(F)F)cc1)=C(O)\C=C\c1ccc(C(F)(F)F)cc1
- Reduction [3]: 0%
- Reduction [4]: 48%

SMILES: N#C/C(C(=O)c1ccc(C(F)(F)F)cc1)=C(/S)Nc1ccc(C(F)(F)F)cc1
- Reduction [3]: 90%
- Reduction [1]: 0%
- Reduction [2]: 0%
- Reduction [4]: 100%

SMILES: N#C/C(C(=O)Nc1ccc(F)cc1)=C(/O)c1ccc(F)cc1
- Reduction [1]: 0%
- Reduction [2]: 0%

SMILES: N#C/C(C(=O)Nc1ccc(Cl)cc1)=C(/O)c1ccc(C(F)(F)F)cc1
- Reduction [5]: 78%
- Reduction [1]: 100%
- Reduction [2]: 100%
- Reduction [6]: 65%

SMILES: CS(=O)(=O)c1ccc(NC(=O)/C(C#N)=C(\O)c2ccc(C(F)(F)F)cc2)cc1
- Reduction [1]: 0%
- Reduction [2]: 0%

SMILES: N#C/C(C(=O)Nc1ccccc1)=C(/O)c1ccc(C(F)(F)F)cc1
- Reduction [10]: 100%
- Reduction [11]: 32%

SMILES: N#C/C(C(=O)Nc1ccc(Br)cc1)=C(/O)c1ccc(C(F)(F)F)cc1
- Reduction [5]: 0%
- Reduction [1]: 95%
- Reduction [2]: 100%
- Reduction [6]: 56%

SMILES: N#C/C(C(=O)Nc1ccc(C(F)(F)F)cc1)=C(/O)c1ccc(Cl)cc1
- Reduction [5]: 0%
- Reduction [6]: 53%

SMILES: N#C/C(C(=O)Nc1ccc(C(F)(F)F)cc1)=C(/O)c1ccccc1C(F)(F)F
- Reduction [1]: 0%
- Reduction [2]: 0%

SMILES: N#C/C(C(=O)Nc1ccc(F)cc1)=C(/O)c1ccc(C(F)(F)F)cc1
- Reduction [5]: 0%
- Reduction [1]: 0%
- Reduction [2]: 100%
- Reduction [12]: 0%

SMILES: N#C/C(C(=O)Nc1ccc(C(F)(F)F)cc1)=C(/O)c1cccc(C(F)(F)F)c1
- Reduction [5]: 0%
- Reduction [1]: 100%
- Reduction [2]: 89%
- Reduction [6]: 0%

SMILES: N#C/C(C(=O)Nc1ccc(C(F)(F)F)cc1)=C(/O)c1ccc(Cl)c(Cl)c1
- Reduction [5]: 0%
- Reduction [1]: 0%
- Reduction [2]: 95%
- Reduction [6]: 0%

SMILES: N#C/C(C(=O)Nc1ccc(C(F)(F)F)cc1)=C(/O)Cc1ccc(C(F)(F)F)cc1
- Reduction [3]: 0%
- Reduction [1]: 0%
- Reduction [2]: 35%
- Reduction [4]: 90%
- Reduction [7]: 78%
- Reduction [8]: 0%
- Reduction [9]: 0%

SMILES: N#C/C(C(=O)Nc1ccc(N=C=S)cc1)=C(/O)c1ccc(C(F)(F)F)cc1
- Reduction [1]: 0%
- Reduction [2]: 80%

SMILES: N#C/C(C(=O)Nc1ccc(C(F)(F)F)cc1)=C(/O)c1cc(Cl)cc(Cl)c1
- Reduction [5]: 0%
- Reduction [1]: 100%
- Reduction [2]: 100%
- Reduction [6]: 0%
- Reduction [7]: 100%
- Reduction [8]: 0%
- Reduction [9]: 0%

SMILES: N#C/C(C(=O)Nc1ccc(Cl)c(Cl)c1)=C(/O)c1ccc(Cl)cc1
- Reduction [1]: 47%
- Reduction [2]: 57%

SMILES: N#C/C(C(=O)Nc1ccc(C(F)(F)F)cc1)=C(/O)c1ccc(F)cc1
- Reduction [5]: 0%
- Reduction [1]: 100%
- Reduction [2]: 100%
- Reduction [6]: 0%

SMILES: N#C/C(C(=O)Nc1ccc(C(F)(F)F)cc1)=C(/O)c1ccc(OC(F)(F)F)cc1
- Reduction [5]: 0%
- Reduction [1]: 100%
- Reduction [2]: 100%
- Reduction [6]: 86%

SMILES: N#C/C(C(=O)Nc1ccc(C#N)cc1)=C(/O)c1ccc(C(F)(F)F)cc1
- Reduction [5]: 0%
- Reduction [1]: 100%
- Reduction [2]: 100%
- Reduction [6]: 43%
- Reduction [7]: 87%
- Reduction [8]: 7%
- Reduction [9]: 26%

SMILES: N#CSc1ccc(NC(=O)/C(C#N)=C(\O)c2ccc(C(F)(F)F)cc2)cc1
- Reduction [1]: 0%
- Reduction [2]: 0%

SMILES: N#C/C(C(=O)Nc1ccc(Oc2ccc(Cl)cc2)c(Cl)c1)=C(/O)c1ccc(C(F)(F)F)cc1
- Reduction [10]: 83%
- Reduction [1]: 0%
- Reduction [2]: 0%
- Reduction [7]: 0%
- Reduction [8]: 0%
- Reduction [9]: 0%
- Reduction [11]: 100%

SMILES: N#C/C(C(=O)Nc1ccc(C(F)(F)F)cc1)=C(/O)c1ccc(Oc2ccc(Cl)cc2)cc1
- Reduction [1]: 0%
- Reduction [2]: 30%

SMILES: CCN(CC)C(=O)c1ccc(NC(=O)/C(C#N)=C(\O)c2ccc(C(F)(F)F)cc2)cc1
- Reduction [1]: 0%
- Reduction [2]: 0%

SMILES: N#C/C(C(=O)Nc1ccc(Cl)cc1)=C(/O)c1ccc(Br)cc1
- Reduction [5]: 0%
- Reduction [1]: 0%
- Reduction [2]: 100%
- Reduction [6]: 76%

SMILES: N#C/C(C(=O)Nc1ccccc1C(F)(F)F)=C(/O)c1ccc(C(F)(F)F)cc1
- Reduction [1]: 0%
- Reduction [2]: 0%

SMILES: N#C/C(C(=O)Nc1ccc(Cl)c(Cl)c1)=C(/O)c1ccc(C(F)(F)F)cc1
- Reduction [5]: 0%
- Reduction [1]: 93%
- Reduction [2]: 100%
- Reduction [6]: 0%

SMILES: Cc1cc(C#N)ccc1NC(=O)/C(C#N)=C(\O)c1ccc(C(F)(F)F)cc1
- Reduction [5]: 0%
- Reduction [1]: 100%
- Reduction [2]: 90%
- Reduction [6]: 0%

SMILES: N#C/C(C(=O)Nc1ccc(Cl)cc1Cl)=C(/O)c1ccc(C(F)(F)F)cc1
- Reduction [5]: 63%
- Reduction [1]: 100%
- Reduction [2]: 89%
- Reduction [6]: 0%

SMILES: N#C/C(C(=O)Nc1ccc(OC(F)(F)F)cc1)=C(/O)c1ccc(OC(F)(F)F)cc1
- Reduction [13]: 0%
- Reduction [5]: 56%
- Reduction [14]: 39%
- Reduction [6]: 100%

SMILES: N#C/C(C(=O)Nc1ccc(Cl)cc1)=C(/O)c1ccc(Cl)cc1
- Reduction [5]: 30%
- Reduction [1]: 100%
- Reduction [2]: 100%
- Reduction [6]: 59%

SMILES: Cc1ccc(/C(O)=C(\C#N)C(=O)Nc2ccc(C(F)(F)F)cc2)cc1
- Reduction [1]: 0%
- Reduction [2]: 0%

SMILES: N#C/C(C(=O)Nc1ccc(C(F)(F)F)cc1)=C(/O)c1ccc(S(=O)(=O)c2ccccc2)cc1
- Reduction [1]: 0%
- Reduction [2]: 0%

SMILES: Cc1cc([N+](=O)[O-])ccc1NC(=O)/C(C#N)=C(\O)c1ccc(C(F)(F)F)cc1
- Reduction [5]: 0%
- Reduction [1]: 99%
- Reduction [2]: 97%
- Reduction [6]: 35%
- Reduction [7]: 0%
- Reduction [8]: 0%
- Reduction [9]: 0%

Reference: ChEMBL document CHEMBL1125798, “Synthesis and biological activity of a series of diaryl-substituted alpha-cyano-beta-hydroxypropenamides, a new class of anthelmintic agents” (1991)
